Only some compounds are listed: those with a hit (about 2.4% of all), similar ones and a draw of the others.
Autophagy mod – autophagy modulators in MEF cells, primary screen, imaging, high-content, MEF GFP-LC3; MEF GFP-LC3 puncta imaging; test concentration mostly 10 µM; calls only at 10 µM (by protocol); actives 0.98% (n = 190,000); AID 463193, 2010;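 active = percentage of spot-positive cells more than 3 SD above its plate mean, without a fluorescence outlier flag or 80% toxicity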;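 also: spot-positive cell cutoff set from DMSO-treated cells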
TNF necrop inh – inhibitors of TNF-alpha triggered necroptosis, primary screen, cell-based, Jurkat FADD-/-, single concentration; Jurkat FADD-/- TNF necroptosis rescue, ATP luminescence, 24 h; 0 = TNF only, 100 = no-TNF cells; activation (protection from cell death), % at 10 µM; actives 0.068% (n = 220,000); AID 463075, 2010;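 active = activation, meaning protection from cell death, of at least 50% relative to plate controls; inactive = activation below 50%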;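 also: necroptosis triggered by 40 ng/mL TNF-alpha added together with compound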
Hck-Nef inh – inhibitors of Nef-activated human Hck kinase, primary screen, biochemical, Z-Lyte FRET, 384-well, Hck-YEEI; Recombinant Hck-YEEI plus Nef, Z-Lyte FRET kinase assay; actives 0.68% (n = 220,000); inhibition, % at 20 µM;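 active = Hck-Nef kinase inhibition above about 50%, limit read from the data; inactive = inhibition below that limit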;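 also: 0% = DMSO with Hck plus Nef and 100% = Hck alone without Nef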
Target sequence (P08631 whole entry, looked up): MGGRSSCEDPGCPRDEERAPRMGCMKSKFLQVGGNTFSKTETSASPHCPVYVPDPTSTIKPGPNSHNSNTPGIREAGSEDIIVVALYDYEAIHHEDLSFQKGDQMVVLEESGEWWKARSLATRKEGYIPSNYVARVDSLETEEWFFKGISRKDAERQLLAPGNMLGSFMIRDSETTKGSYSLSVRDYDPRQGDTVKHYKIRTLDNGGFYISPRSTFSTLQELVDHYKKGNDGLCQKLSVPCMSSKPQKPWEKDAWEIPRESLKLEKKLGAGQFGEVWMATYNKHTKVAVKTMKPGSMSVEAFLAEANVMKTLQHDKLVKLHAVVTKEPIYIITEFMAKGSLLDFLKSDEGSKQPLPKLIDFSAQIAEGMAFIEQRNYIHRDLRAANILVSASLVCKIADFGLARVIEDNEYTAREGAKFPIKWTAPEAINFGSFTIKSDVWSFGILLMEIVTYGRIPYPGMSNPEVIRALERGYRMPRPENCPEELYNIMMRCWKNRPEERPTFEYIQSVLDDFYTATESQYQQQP
Dynein transport – inhibitors of GR-EGFP nuclear translocation, primary screen, dynein cargo transport inhibitor project, imaging, high-content, 3617.4 mouse cells. test concentration mostly 20 µM; stimulated with dexamethasone, 1 µM; hits give low values. z-score, hits read low. actives 0.47% (n = 220,000). AID 1381, 2008;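 active = plate z-score of nuclear minus cytoplasmic receptor signal below a set negative limit, without overly bright fluorescence or cell loss, cut at about -3.5 in these data, passing the limit was not always enough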;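 also: z-score of nuclear minus cytoplasmic ring GR-EGFP intensity difference per well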
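Buffer or medium: tet-free, stripped-serum medium; Also added: dexamethasone, 1.0 µM final; Technique: high-content fluorescence imaging after fixation; Times: 48 h induction, 1 h compound, 30 min dex at 37 °C; Read-out: per-cell GR-EGFP intensity, nucleus versus surrounding cytoplasmic ring, well-averaged.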
zVAD death inh – inhibitors of zVAD-triggered necroptosis, primary screen, L929 cells; L929 zVAD necroptosis rescue, ATP luminescence, 24 h; with zVAD 60 µM; viability rescue, % at 10 µM; actives 0.38% (n = 220,000); AID 1377, 2008;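 active = activation, scaled between plate controls, above about 75%, limit read from the data; inactive = activation under that limit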;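 also: 0% = zVAD with DMSO and 100% = DMSO alone without zVAD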
MDM2 E3 inh – MDM2-luciferase reporter signal enhancers, primary screen, MDM2 E3 ligase inhibitor project, cell-based, luminescence, 1536-well; E3 ubiquitin-protein ligase Mdm2 (Homo sapiens), Q00987; cell-based MDM2 ubiquitination luciferase reporter, 2 h; 0 = plate control, 100 = twice control, blank-subtracted; signal enhancement, % at 5 µM; actives 0.11% (n = 210,000);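 active = signal enhancement of 30% or more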;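 also: luminescence tracks abundance of the self-degrading MDM2-luciferase fusion protein; higher signal means inhibition of MDM2 E3 ligase activity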
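System: stable MDM2–luciferase fusion reporter cells / Input: 2000 cells seeded into each well / Schedule: 4 h settle plus 2 h compound, 37 °C / Compound: single-point 5 µM / Buffer or medium: cells held in DMEM / Benchmarks: control and blank well means / Evaluation: percent signal gain over controls, blank-subtracted / Measured by: luciferase luminescence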
zVAD necrop conf – inhibitors of zVAD-triggered necroptosis in L929, confirmation, L929 cells, duplicate runs. shares compounds with zVAD death inh. activation (protection from necroptosis), % at 10 µM. L929 zVAD-induced necroptosis rescue, ATP luminescence, 24 h. actives 16% (n = 760);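 active = mean protection from necroptosis of at least 50% over duplicate tests; inactive = mean protection below 50%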;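 also: 0% = cells with zVAD alone and 100% = vehicle cells without zVAD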
* marks the source's active call; other numbers are inactive results; i = inactive; . = no result given; + = active, no number.

SMILES	Autophagy mod	TNF necrop inh	Hck-Nef inh	Dynein transport	zVAD death inh	MDM2 E3 inh	zVAD necrop conf
CN(c1cccc(NC(=O)c2ccc(N(C)S(=O)(=O)c3ccccc3)cc2)c1)S(C)(=O)=O	i	-4	15	-1.3	1	7	.
CC1(Cc2ccc3c(c2)OCO3)NC(=O)NC1=O (configuration not stated)	i	17	1	-0.43	102*	18	59*
CC[n+]1c(/C=C2/C=C(C)CC(C)C2)sc2ccccc21 (configuration not stated)	i	-6	25	-2.1	-1	-23	.
Cc1ccc2c(c1)C(C)CC(C)(C)N2C(=O)NC1CCCCC1 (configuration not stated)	i	7	0	0.36	88*	5	82*
O=C(O)c1ccccc1C(=O)N1CCN(c2cccc(Cl)c2)CC1	i	-1	7	0.063	-1	-10	.
FC(F)(F)c1cccc(NC(=S)NNC(=S)Nc2ccc(Cl)cc2)c1	.	3	-6	-0.19	64	-13	.
CC1CCC/C=C/C(=O)c2c(O)cc(O)cc2CC(=O)O1 (configuration not stated)	.	-26	33	-4.5*	84*	-27	33
Cc1ccc(Cl)cc1N1CCN(S(=O)(=O)c2cnc[nH]2)CC1	i	0	1	-0.31	1	-12	.
O=[N+]([O-])c1ccc2c(c1)ncn2-c1ccccc1	i	0	9	0.19	83*	-12	20
CNc1nc(C)nc(N/N=C/c2ccccc2)n1	i	16	21	0.0055	76*	4	1
O=C(Cc1ccc(F)cc1)Nc1cccc(-c2ccc3nncn3n2)c1	i	5	-11	-0.57	89*	3	3
COc1ccc(/C=N/Nc2ccc(C(=O)O)cc2)cc1OC	.	-1	19	-0.27	1	-52	.
CSCCCNC(=S)Nc1cccc(S(=O)(=O)NC2=NCCC2)c1	+	0	1	-0.35	2	-9	.
COc1ccc(C2CC(c3ccccc3)=NN2C(=O)COC(=O)C2(C)CC2(Cl)Cl)cc1 (configuration not stated)	i	2	22	-0.78	3	-37	.
CCNCC(=O)Nc1ccc(N2CCOCC2)cc1	+	1	-4	0.36	3	-5	.
COc1ccc(NC(=O)Nc2ccc(Br)cn2)cc1	i	9	-9	0.033	79*	-14	10
O=C(Oc1cc2oc(=O)cc(-c3ccccc3)c2cc1Cl)C1CCCCC1	i	-2	4	-0.093	0	-59	.
COc1ccc(/C=C/c2nc(-c3ccccc3O)n[nH]2)cc1OC	i	1	11	0.15	81*	-12	4
Cc1cc(Oc2ccccc2)nc2ccc(O)cc12	.	.	.	.	.	4	.
CCSC1=N/C(=C\c2ccc(C(=O)O)cc2)C(=O)S1	i	-6	8	-0.25	0	-5	.
O=C(CSc1nnc(-c2ccccc2)o1)OCc1ccccc1	i	-2	2	-0.21	0	-13	.
COc1cccc(-c2csc(/C(C#N)=C/Nc3cc4oc5ccccc5c4cc3OC)n2)c1	i	3	-42	-0.28	0	-8	.

Bioassay records: PubChem BioAssay, several laboratories
